# Reference: PMC9037101 (RSC Advances, 2021)
# Key:
# [1] = assay type: in vivo, Sprague-Dawley (SD) rats; settings: for AUC(0-inf) / Cmax / Tmax / half-life / AUC(0-t): male, Sprague-Dawley, plasma, po, 15 mL kg^−1; for AUC(0-inf) / Cmax / Tmax / half-life / AUC(0-t) / absorption into blood (in words): rat; for absorption into blood (in words): oral administration of extract
# [2] = Stability of the analytes in rat plasma QC samples; assay type: in vitro ADME; settings: for Free-thaw stability: Measured concentration / Free-thaw stability: Accuracy: 3 free thaw cycles; for Free-thaw stability: Accuracy / Long-tern stability: Accuracy: relative error; for Long-tern stability: Accuracy / Long-tern stability: Measured concentration: −20 °C for 21 d; for Short-tern stability: Measured concentration: room temperature for 8 h
# Procedure, shortened: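 Rat (SD male) plasma QC samples at low, medium and high levels, six replicates each. Storage conditions: 4 h at room temperature after preparation, 8 h at room temperature (short-term), 21 days at −20 °C (long-term), and three freeze (−20 °C)/thaw (room temperature) cycles over three consecutive days. Samples were methanol-precipitated with internal standard and measured by HPLC-MS/MS. Stability was reported as relative error.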
# [3] = double-peak phenomenon, rat plasma, oral extract
SMILES,AUC(0-inf) [1] [ng·h/mL],Cmax [1] [ng/mL],Tmax [1] [min],half-life [1] [min],Free-thaw stability: Measured concentration ([2]; high QC spiked concentration) [ng/mL],Free-thaw stability: Measured concentration ([2]; low QC spiked concentration) [ng/mL],Free-thaw stability: Measured concentration ([2]; medium QC spiked concentration) [ng/mL],Free-thaw stability: Accuracy ([2]; high QC spiked concentration) [%],Free-thaw stability: Accuracy ([2]; low QC spiked concentration) [%],Free-thaw stability: Accuracy ([2]; medium QC spiked concentration) [%],Long-tern stability: Accuracy ([2]; high QC spiked concentration) [%],Long-tern stability: Accuracy ([2]; low QC spiked concentration) [%],Long-tern stability: Accuracy ([2]; medium QC spiked concentration) [%],Short-tern stability: Measured concentration ([2]; high QC spiked concentration) [ng/mL],Short-tern stability: Measured concentration ([2]; low QC spiked concentration) [ng/mL],Short-tern stability: Measured concentration ([2]; medium QC spiked concentration) [ng/mL],Long-tern stability: Measured concentration ([2]; high QC spiked concentration) [ng/mL],Long-tern stability: Measured concentration ([2]; low QC spiked concentration) [ng/mL],Long-tern stability: Measured concentration ([2]; medium QC spiked concentration) [ng/mL],absorption into blood (in words) [1],further results
"O=c1c(O)c(-c2ccc(O)c(O)c2)oc2cc(O)cc(O)c12 [Quercetin, quercetin]",18.2,20.1 ± 24.9,5,46.03 ± 0.09,67.46 ± 2.42,2.78 ± 0.89,17.48 ± 1.19,4.62,5.30,6.72,6.02,3.03,5.43,66.98 ± 7.47,2.80 ± 1.62,17.12 ± 1.22,68.36 ± 3.68,2.72 ± 0.32,17.27 ± 2.69,rapidly absorbed,AUC(0-t) [1]: 9.31 ng·h/mL
C[C@@H]1O[C@@H](OC[C@H]2O[C@@H](Oc3c(-c4ccc(O)c(O)c4)oc4cc(O)cc(O)c4c3=O)[C@H](O)[C@@H](O)[C@@H]2O)[C@H](O)[C@H](O)[C@H]1O [Rutin],,131 ± 18.3,5,,437.7 ± 10.02,6.2 ± 1.88,110.30 ± 8.24,4.58,2.48,7.54,2.55,4.30,4.68,426.82 ± 18.15,6.36 ± 6.81,108.48 ± 7.41,429.20 ± 19.79,6.31 ± 5.88,107.37 ± 9.98,rapidly absorbed,"AUC(0-t) [1]: 50.7 ng·h/mL; AUC0–∞ (mean ± SD) ([1]; rat plasma, single oral administration of extract 15 mL kg^−1, n = 6): 3039.62 ± 54.07 ng/L/h"
"COc1ccc(-c2cc(=O)c3c(O)cc(O)cc3o2)cc1 [Acacetin, acacetin]",17.7,31.9 ± 17.6,10,96.87 ± 0.12,108.48 ± 6.51,4.81 ± 0.22,26.99 ± 4.36,6.21,4.11,3.13,3.46,4.11,1.38,107.02 ± 3.38,4.69 ± 0.36,27.31 ± 5.34,105.68 ± 9.65,4.81 ± 0.27,26.53 ± 3.21,rapidly absorbed,AUC(0-t) [1]: 15.3 ng·h/mL
"C[C@@H]1O[C@@H](O[C@@H]2[C@@H](O)[C@H](OCCc3ccc(O)c(O)c3)O[C@H](CO)[C@H]2OC(=O)/C=C/c2ccc(O)c(O)c2)[C@H](O)[C@H](O)[C@H]1O [Acteoside, acteoside]",,650 ± 16.4,10,46.8 ± 0.35,2132.91 ± 11.91,2.1 ± 0.14,544.87 ± 4.54,5.21,3.45,4.92,6.94,1.97,4.16,2150.14 ± 11.92,2.11 ± 0.13,548.82 ± 2.92,2167.98 ± 18.52,2.07 ± 0.12,540.92 ± 9.44,rapidly absorbed,

# The next lines start with results.
AUC(0-inf) [1] [ng·h/mL],Cmax [1] [ng/mL],Tmax [1] [min],half-life [1] [min],Free-thaw stability: Measured concentration ([2]; high QC spiked concentration) [ng/mL],Free-thaw stability: Measured concentration ([2]; low QC spiked concentration) [ng/mL],Free-thaw stability: Measured concentration ([2]; medium QC spiked concentration) [ng/mL],Free-thaw stability: Accuracy ([2]; high QC spiked concentration) [%],Free-thaw stability: Accuracy ([2]; low QC spiked concentration) [%],Free-thaw stability: Accuracy ([2]; medium QC spiked concentration) [%],Long-tern stability: Accuracy ([2]; high QC spiked concentration) [%],Long-tern stability: Accuracy ([2]; low QC spiked concentration) [%],Long-tern stability: Accuracy ([2]; medium QC spiked concentration) [%],Short-tern stability: Measured concentration ([2]; high QC spiked concentration) [ng/mL],Short-tern stability: Measured concentration ([2]; low QC spiked concentration) [ng/mL],Short-tern stability: Measured concentration ([2]; medium QC spiked concentration) [ng/mL],Long-tern stability: Measured concentration ([2]; high QC spiked concentration) [ng/mL],Long-tern stability: Measured concentration ([2]; low QC spiked concentration) [ng/mL],Long-tern stability: Measured concentration ([2]; medium QC spiked concentration) [ng/mL],absorption into blood (in words) [1],SMILES,further results
35.4,77.4 ± 25.7,5,36.08 ± 0.24,258.35 ± 4.86,6.60 ± 0.18,66.03 ± 2.64,4.35,4.43,6.21,5.43,6.01,8.32,260.55 ± 0.49,6.76 ± 0.18,64.88 ± 0.92,261.02 ± 4.65,6.7 ± 0.76,67.34 ± 3.63,,"O=c1cc(-c2ccc(O)c(O)c2)oc2cc(O)cc(O)c12 [Luteolin, luteolin]",
,146 ± 14.9,180,298.5 ± 0.16,494.36 ± 4.99,7.34 ± 0.32,124.68 ± 6.33,5.51,3.67,6.63,3.51,7.06,6.48,490.89 ± 7.31,7.17 ± 1.91,123.78 ± 2.47,484.98 ± 5.09,7.58 ± 0.51,124.51 ± 4.02,absorbed very slowly,"O=c1cc(-c2ccc(O)cc2)oc2cc(O)cc(O)c12 [Apigenin, apigenin]","time of first peak of the plasma concentration–time curve [1, 3]: 5 min; time of second peak of the plasma concentration–time curve [1, 3]: 180 min"
